High-throughput results: PubChem, Johns Hopkins Ion Channel Center
Rows were chosen to be rich in hits. Some 2.3% of all compounds tested hit in one or more screens of this group.
TRPC4 block: blocks the mouse TRPC4 cation channel | Q9QUQ5 | HEK293 TRPC4beta/mu-opioid, DAMGO-evoked Fluo4 calcium flux; active compounds read low | B-score at 10 µM | actives 0.39% (n = 300,000);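 active = B-score over 3 SD under the library average, no early fluorescence shift, positive overall ratio signal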
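Assay system: HEK293 cells with stable TRPC4beta plus mu-opioid receptor expression. Dosing: single dose. Measured by: Fluo4 Ca2+ flux fluorescence. Also added: DAMGO in two steps, submaximal then maximal. Read-out: B score from integrated Fluo4 fluorescence ratio.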
TRPC4 act: opens the mouse TRPC4 cation channel. B-score at 10 µM. actives 0.49% (n = 310,000). Q9QUQ5. HEK293 TRPC4beta/mu-opioid, Fluo4 calcium fluorescence; active compounds read high;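 active = B-score above 5 SD of library B-scores, and initial fluorescence ratio not above library mean plus 5 SD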;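 also: positive B-score marks a calcium rise read as TRPC4 activation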
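Material: TRPC4beta and mu-opioid receptor HEK293 stable cells | Incubation: 45 min room-temperature Fluo4 loading, 110 s read | Detection: Kinetic Fluo4 calcium fluorescence | Measure: Integrated baseline-normalised fluorescence ratio, converted to per-well B score | Benchmarks: Low control buffer alone, high control maximal DAMGO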
TRPC6 activator: activates the mouse TRPC6 cation channel; actives 0.13% (n = 310,000); Q61143; HEK293-TRPC6 membrane potential dye fluorescence; active compounds read high; B-score at 10 µM; AID 2550;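 active = B-score of the integrated fluorescence ratio above library mean plus 3 SD, and starting fluorescence ratio within library mean plus 5 SD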;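 also: higher score means more depolarization so channel activation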
Target sequence (Q61143 whole entry, looked up): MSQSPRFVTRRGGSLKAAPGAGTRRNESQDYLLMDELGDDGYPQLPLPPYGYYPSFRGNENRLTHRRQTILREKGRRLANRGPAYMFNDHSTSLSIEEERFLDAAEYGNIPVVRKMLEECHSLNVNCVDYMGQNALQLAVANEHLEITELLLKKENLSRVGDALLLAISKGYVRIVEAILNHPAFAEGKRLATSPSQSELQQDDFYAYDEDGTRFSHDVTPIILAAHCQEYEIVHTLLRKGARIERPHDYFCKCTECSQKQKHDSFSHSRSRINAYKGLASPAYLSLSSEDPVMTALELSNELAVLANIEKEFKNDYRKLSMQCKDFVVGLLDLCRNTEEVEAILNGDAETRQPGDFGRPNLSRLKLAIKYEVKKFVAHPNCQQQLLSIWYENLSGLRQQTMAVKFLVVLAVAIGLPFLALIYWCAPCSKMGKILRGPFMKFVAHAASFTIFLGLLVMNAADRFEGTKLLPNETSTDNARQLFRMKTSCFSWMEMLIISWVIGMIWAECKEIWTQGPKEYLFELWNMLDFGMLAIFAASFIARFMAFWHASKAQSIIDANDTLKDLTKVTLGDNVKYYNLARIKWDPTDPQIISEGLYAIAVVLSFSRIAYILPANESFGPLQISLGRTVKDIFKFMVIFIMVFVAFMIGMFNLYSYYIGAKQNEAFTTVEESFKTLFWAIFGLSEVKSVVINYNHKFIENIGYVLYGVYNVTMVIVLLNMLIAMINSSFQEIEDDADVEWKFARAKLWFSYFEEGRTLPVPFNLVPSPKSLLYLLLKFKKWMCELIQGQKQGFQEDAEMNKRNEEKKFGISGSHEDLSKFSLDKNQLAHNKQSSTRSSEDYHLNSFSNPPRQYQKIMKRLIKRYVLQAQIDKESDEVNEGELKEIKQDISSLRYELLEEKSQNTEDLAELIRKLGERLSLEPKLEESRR
TRPC6 inh: blocks the mouse TRPC6 cation channel; HEK293-TRPC6, membrane potential dye, ACh-evoked depolarization; active compounds read low; B-score at 10 µM; actives 1.1% (n = 310,000); AID 2553;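 active = B-score under library mean minus 3 SD, initial fluorescence not abnormally high, positive integrated signal ratio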;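 also: B-score derived from integrated fluorescence ratio over the kinetic read; more negative B-score means stronger inhibition of depolarization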
TRPC4 potent: TRPC4 (mouse) allosteric potentiation; Q9QUQ5; HEK293 TRPC4beta/mu-opioid, DAMGO EC20, Fluo-4 Ca2+ flux; active compounds read high; B-score at 10 µM; actives 0.42% (n = 310,000);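 active = B-score of calcium response area above 5 SD of library B-scores, with initial fluorescence ratio within 5 SD of library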;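 also: B-score of integrated fluorescence ratio over time as area under calcium response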
Starred values were filed as active, the others as inactive; i = inactive.

SMILES	TRPC4 block	TRPC4 act	TRPC6 activator	TRPC6 inh	TRPC4 potent
COc1ccc(S(=O)(=O)N2CCOC2CNC(=O)C(=O)NCCc2ccccc2)cc1 (configuration not stated)	i	i	i	i	i
CC(C)(C)c1cc(O)c(C(C)(C)C)cc1O	i	94*	i	i	i
O=c1c2ccccc2[nH]c(=S)n1Cc1cccnc1	-6*	45*	i	i	i
CCOC(=O)CC(NC(=O)c1cc2cc(Br)ccc2oc1=O)c1cccc([N+](=O)[O-])c1 (configuration not stated)	i	i	i	i	26*
CCC(=O)N1CCN(c2nc3ccc(Br)cc3s2)CC1	i	i	i	i	i
CSc1ccccc1OCc1cc(C(=O)NCCc2nc(C)cc(C)n2)no1	i	i	i	i	i
COc1cccc(Cn2c(Oc3ccccc3)nc3c2c(=O)n(C)c(=O)n3C)c1	-6*	i	i	i	i
OC(CNCCc1ccc(Cl)cc1)COc1cc(Cl)ccc1Cl (configuration not stated)	i	i	i	i	i
COc1ccc(C(=O)C2CCCN(Cc3ccc4nonc4c3)C2)c(OC)c1 (configuration not stated)	-6*	i	i	i	i
COc1cccc(CN2CCN(C3CCN(c4ccccc4F)CC3)CC2CCO)c1 (configuration not stated)	-5*	i	i	i	i
CCOC(=O)C1=NN(c2ccccc2C)C2=NC(C)=C(C(=O)OC)C(c3cccc(OC)c3)N12 (configuration not stated)	-5*	i	i	i	i
CCN1CC(CN(C)Cc2cn(-c3cccc(C)c3)nc2-c2cccc(F)c2)CC1=O (configuration not stated)	i	73*	i	i	i
O=C(CCN1CCN(Cc2ccccc2)CC1)Nc1cccc(Br)c1	i	i	i	i	20*
CC1CCc2nc(NC(=O)CN3CCN(Cc4ccc5c(c4)OCO5)CC3)sc2C1 (configuration not stated)	-6*	i	i	i	i
COc1ccc(C(=S)N2CCN(c3ccccc3C)CC2)cc1	i	i	i	i	i
CC(=O)c1ccc(OCCCC(=O)OCc2nnc(-c3ccc(Cl)cc3)o2)cc1	i	i	i	i	i
Cc1ccc([N+](=O)[O-])cc1N=Nc1c(C)[nH]n(C(N)=S)c1=O	i	i	i	i	i
Cc1cccc(NC(=S)NCc2ccncc2)c1C	i	i	i	i	i
CS(=O)(=O)N1CCC(Oc2ccccc2C(=O)NCCCc2cccnc2)CC1	i	i	i	i	i
O=C(Nc1ccc(Cl)cc1)C1CCN(C(=O)c2ccco2)CC1	i	i	i	i	i
Cc1ccccc1NC(=O)NC1(C(=O)NCc2ccco2)CCCCC1	i	i	i	i	i
CCN1C(=O)CSC1=NC12CC3CC(CC(C3)C1)C2	-5*	i	i	i	i
CC(C)(C)n1nnnc1C(c1ccc(Cl)cc1)N(Cc1cccnc1)Cc1ccco1 (configuration not stated)	i	i	i	i	42*
Cc1nc(NCC(c2ccccc2)N(C)C)c2c(C)c(C)sc2n1 (configuration not stated)	i	267*	i	i	i
CCOC(=O)C1(CCc2ccccc2)CCN(Cc2ccc(O)cc2)CC1	-6*	49*	i	i	i
SMILES	TRPC4 block	TRPC4 act	TRPC6 activator	TRPC6 inh	TRPC4 potent
COc1ccc(CNC(=O)C(C)NCc2ccc(S(N)(=O)=O)cc2)cc1 (configuration not stated)	-8*	i	i	i	i
Cc1cccc(NC(=S)NC2CC3CCCC(C2)N3CC(C)C)c1 (configuration not stated)	i	i	i	i	i
CCOc1ccc(N(C(=O)CNC(=O)c2ccco2)C(C(=O)NCC2CCCO2)c2ccccc2)cc1 (configuration not stated)	i	i	i	i	i
Cn1c(CN2CCN(c3cccc(Cl)c3)CC2)nc2ccccc21	i	84*	i	i	i
CCCCCCc1ccc(N2C[C@H](Cc3ccccc3)[C@@H](CC(=O)NCc3ccc(OC)cc3)C2=O)cc1	i	i	i	i	i
COC(=O)c1cc(C(=O)Nc2ccc(S(N)(=O)=O)cc2)cc([N+](=O)[O-])c1	i	i	i	i	i
c1ccc(Nc2nc(NCc3ccco3)c3ccccc3n2)cc1	i	i	i	i	i
COCCN1C(=O)N(c2cccc(C)c2)C(=O)C1CC(=O)Nc1ccc(OC)cc1 (configuration not stated)	i	i	i	i	i
Cc1nn(-c2ccccc2)c(N)c1C1(O)C(=O)Nc2ccccc21 (configuration not stated)	i	i	i	i	i
COCCCN1C(=O)c2[nH]nc(-c3ccccc3O)c2C1c1ccc(Cl)cc1 (configuration not stated)	i	i	i	i	13*
CCN(CC)S(=O)(=O)c1ccc(N2CCOCC2)c(NC(=O)c2ccccc2)c1	i	i	i	i	i
COc1ccc(CNCc2ccc3c(c2)OCO3)c(OC)c1OC	i	i	i	i	i
Cc1ccc(OCC(O)CN2CCN(Cc3ccc4c(c3)OCO4)CC2)cc1C (configuration not stated)	i	i	i	i	i
O=S(=O)(c1ccc(Cl)cc1)N1CCN2CCCC2C1 (configuration not stated)	i	98*	i	i	34*
S=C(Nc1ccccc1)N1CCC(Cc2ccccc2)CC1	i	i	i	i	i
O=C1c2cccc3cccc(c23)C(=O)N1CC1CCN(CC(O)COc2ccc3ccccc3c2)CC1 (configuration not stated)	i	i	i	i	i
COc1ccc(CN2CCN(Cc3ccccc3F)CC2)c(OC)c1	-5*	i	i	i	i
N=c1c(C(=O)NCc2ccc3c(c2)OCO3)cc2c(=O)n3ccccc3nc2n1CC1CCCO1 (configuration not stated)	i	i	i	i	i
Cc1sc2ncnc(SCC(=O)N(C)C3CCS(=O)(=O)C3)c2c1C (configuration not stated)	i	i	i	i	34*
Cc1ccc(C)c(N(CC(=O)NC2CCCC2)C(=O)c2oc(C(C)(C)C)cc2C)c1	i	i	i	i	i
O=C(NCCNC1CCC(c2ccccc2)CC1)c1cccs1 (configuration not stated)	i	158*	i	i	i
O=C(NC(=S)NNC(=O)c1cccs1)c1ccc(Br)o1	i	180*	i	i	i
